Published values of several laboratories.
Compare with care: the assays were run in different laboratories.
Target: Serine/threonine-protein kinase DCLK3 (DCLK3, Homo sapiens, UniProt Q9C098)
Sequence (Q9C098 1-648, as in one of the studies): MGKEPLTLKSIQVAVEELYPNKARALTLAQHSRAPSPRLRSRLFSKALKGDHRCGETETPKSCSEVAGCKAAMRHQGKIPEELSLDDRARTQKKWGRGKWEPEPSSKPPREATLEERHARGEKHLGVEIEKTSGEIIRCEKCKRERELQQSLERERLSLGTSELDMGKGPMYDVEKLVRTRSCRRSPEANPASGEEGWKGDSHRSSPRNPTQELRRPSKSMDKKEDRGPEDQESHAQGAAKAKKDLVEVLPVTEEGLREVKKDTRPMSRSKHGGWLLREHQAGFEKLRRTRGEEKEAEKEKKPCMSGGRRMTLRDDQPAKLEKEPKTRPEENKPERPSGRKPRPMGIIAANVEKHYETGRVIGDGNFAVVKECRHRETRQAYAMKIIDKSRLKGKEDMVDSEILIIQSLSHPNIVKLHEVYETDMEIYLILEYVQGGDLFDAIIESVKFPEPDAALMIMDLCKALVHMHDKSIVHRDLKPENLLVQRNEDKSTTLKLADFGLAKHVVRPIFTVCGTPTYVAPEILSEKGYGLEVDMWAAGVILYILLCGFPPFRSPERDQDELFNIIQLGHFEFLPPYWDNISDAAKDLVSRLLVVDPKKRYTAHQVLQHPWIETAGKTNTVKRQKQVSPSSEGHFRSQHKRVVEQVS

CC1=C(C#N)[C@@H](c2ccc3[nH]nc(C)c3c2)C(C#N)=C(c2ccc(Cl)cc2)N1  remaining binding (cell-free assay; competition with immobilised ligand; 1 µM): 71.3%
O=C(NCC1CCOCC1)c1n[nH]cc1NC(=O)c1c(F)cccc1F  remaining binding (binding; competition with immobilised ligand; 1 µM): 61%
Cc1cnn2ncc(-c3ccnc(N(C)C)n3)c2c1  remaining binding (binding; 1 µM): 93%
CN([C@@H]1CCc2c(CC(=O)O)c3ccccc3n2C1)S(=O)(=O)c1ccc(F)cc1  remaining binding (cell-free assay; competition with immobilised ligand; 1 µM): 99%
CN(C)c1ncc(F)c(-c2cnn3ncccc23)n1  remaining binding (binding; 1 µM): 100%
C[C@@H](c1ccc(-n2cnc3c(N)ncnc32)cc1)N1CCc2nn(C)c(Cc3ccccc3)c2C1=O  remaining binding (binding; competition with immobilised ligand; 0.1 µM): 85%
COc1ccnn2ncc(-c3ccnc(N(C)C)n3)c12  remaining binding (binding; 1 µM): 100%
C[C@H](c1cccc(C#N)c1)n1cc(Cl)cc(C(N)=O)c1=N  remaining binding (cell-free assay; competition with immobilised ligand; 1 µM): 99%
C[C@@H]1CCN(c2nccc(-c3cnn4ncccc34)n2)C1  remaining binding (binding; 1 µM): 100%
O=C(c1ccc(Nc2ncc(Cl)c(-c3ccc(Cl)s3)n2)cc1)N1CCC(N2CCCC2)CC1  remaining binding (binding; competition with immobilised ligand; 1 µM): 14%
N[C@@H]1CCN(c2nccc(-c3cnn4ncccc34)n2)C1  remaining binding (binding; 1 µM): 100%
COc1cnc(Nc2cccc(S(N)(=O)=O)c2)nc1N1CCN(c2ccccc2)CC1  remaining binding (binding; competition with immobilised ligand; 1 µM): 71%
CNC(=O)c1ccc(Nc2ncc(C(F)(F)F)c(NCc3nccnc3N(C)S(C)(=O)=O)n2)cc1  remaining binding (cell-free assay; competition with immobilised ligand; 0.1 µM): 67%
CN(CCCC(F)(F)F)c1nccc(-c2cnn3ncccc23)n1  remaining binding (binding; 1 µM): 85%
CNC(=O)[C@@H]1CC[C@@H](n2c(-c3ccc4cnccc4c3)nc3ccc(C(=O)NCc4cccc(C(N)=O)c4)cc32)C1  remaining binding (binding; competition with immobilised ligand; 1 µM): 100%
CCN1CCN(Cc2ccc(C(=O)Nc3ccc(C)c(Oc4ccc5c(c4)CC(=O)N5)c3)cc2C(F)(F)F)CC1  remaining binding (binding; competition with immobilised ligand; 1 µM): 100%
C=CC(=O)N1CCC(C(=O)NCC(=O)N2CCN(c3nc(-c4cnc(N)nc4C(F)F)nc(N4CCOCC4)n3)CC2)CC1  remaining binding (binding; competition with immobilised ligand; 1 µM): 96%
Cn1cc(Cl)c2c(Oc3c(F)cc(Nc4cc(Cl)nc(N)n4)cc3F)ccnc21  remaining binding (cell-free assay; competition with immobilised ligand; 0.1 µM): 89%
O=C(NCCCN1CCOCC1)c1ccc(Nc2ncc(Cl)c(-c3ccc(Cl)s3)n2)cc1  remaining binding (binding; competition with immobilised ligand; 1 µM): 1.9%
O=C(NS(=O)(=O)c1ccc(NCC2CCOCC2)c([N+](=O)[O-])c1)c1ccc(N2CCN(Cc3ccc(C(F)(F)F)cc3-c3ccc(Cl)cc3)CC2)cc1Oc1cnc2[nH]ccc2c1  remaining binding (cell-free assay; competition with immobilised ligand; 1 µM): 93%
O=C(NCCCN1CCOCC1)c1ccc(Nc2nccc(-c3cc4ccccc4s3)n2)cc1  remaining binding (binding; competition with immobilised ligand; 1 µM): 0.4%
